According to ChEMBL document CHEMBL1143672, “Synthesis and pharmacology of site-specific cocaine abuse treatment agents: restricted rotation analogues of methylphenidate” (J Med Chem, 2007):
Structures can show the parent of a compound that is named as a salt.

What was measured:
[1] = target: T1, Sodium-dependent dopamine transporter (Rattus norvegicus, UniProt P23977); test: Displacement of [3H]WIN-35428 from DAT in Sprague-Dawley rat striatum
[2] = target: Norepinephrine transporter (Rattus norvegicus, UniProt Q9WTR4); test: Displacement of [3H]nisoxetine from NET in Sprague-Dawley rat cortical tissue
Norepinephrine transporter, sequence (Q9WTR4 whole entry): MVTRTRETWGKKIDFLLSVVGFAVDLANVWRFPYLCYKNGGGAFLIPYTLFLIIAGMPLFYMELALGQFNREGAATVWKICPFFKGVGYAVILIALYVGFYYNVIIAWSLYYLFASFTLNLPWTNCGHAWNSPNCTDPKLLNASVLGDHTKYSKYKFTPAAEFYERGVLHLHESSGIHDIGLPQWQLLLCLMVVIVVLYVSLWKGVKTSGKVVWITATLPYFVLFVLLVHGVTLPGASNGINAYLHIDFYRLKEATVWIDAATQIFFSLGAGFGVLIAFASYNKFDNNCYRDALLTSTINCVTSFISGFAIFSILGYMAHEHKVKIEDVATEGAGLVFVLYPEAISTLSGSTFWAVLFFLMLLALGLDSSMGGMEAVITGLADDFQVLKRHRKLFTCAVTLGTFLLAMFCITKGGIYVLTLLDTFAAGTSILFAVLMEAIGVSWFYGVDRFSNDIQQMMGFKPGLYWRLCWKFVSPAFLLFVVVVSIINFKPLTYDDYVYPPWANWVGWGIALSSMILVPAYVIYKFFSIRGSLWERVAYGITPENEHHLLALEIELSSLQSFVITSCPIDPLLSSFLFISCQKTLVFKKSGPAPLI

[3] = target: Sodium-dependent serotonin transporter (Rattus norvegicus, UniProt P31652); test: Displacement of [3H]citalopram from 5HTT in Sprague-Dawley rat cerebrum
Sodium-dependent serotonin transporter, sequence (P31652 whole entry): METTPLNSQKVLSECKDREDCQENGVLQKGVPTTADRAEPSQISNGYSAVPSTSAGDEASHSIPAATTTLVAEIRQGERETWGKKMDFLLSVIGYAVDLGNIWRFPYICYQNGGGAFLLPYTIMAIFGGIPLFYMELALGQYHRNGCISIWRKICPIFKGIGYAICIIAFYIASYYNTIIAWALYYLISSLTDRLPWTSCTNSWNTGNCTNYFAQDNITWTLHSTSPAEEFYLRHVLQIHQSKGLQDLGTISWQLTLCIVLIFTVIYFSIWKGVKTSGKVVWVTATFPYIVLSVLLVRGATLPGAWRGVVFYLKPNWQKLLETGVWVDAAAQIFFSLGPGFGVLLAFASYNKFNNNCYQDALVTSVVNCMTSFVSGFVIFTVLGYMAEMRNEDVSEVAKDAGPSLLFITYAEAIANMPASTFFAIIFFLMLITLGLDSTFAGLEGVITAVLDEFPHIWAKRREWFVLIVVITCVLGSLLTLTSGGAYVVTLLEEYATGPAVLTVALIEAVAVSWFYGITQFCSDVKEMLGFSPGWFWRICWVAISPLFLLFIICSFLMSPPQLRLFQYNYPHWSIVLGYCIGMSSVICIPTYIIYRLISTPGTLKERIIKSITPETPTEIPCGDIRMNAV
Summary of the method: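 Rat cortical P2 fraction in 25 mM sodium phosphate, pH 7.7 at 0 °C; 2 nM [3H]citalopram, 3 h at 0 °C; filtration. Nonspecific binding with 1 µM clomipramine. Compounds in water, dilute DMSO or methanol (≤0.3% solvent). Data corrected for filter binding; IC50 by nonlinear regression, Ki by Cheng-Prusoff.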

[4] = target: Monoamine transporters; serotonin & dopamine (Rattus norvegicus) (UniProt P31652+P23977); test: Selectivity for rat DAT over rat 5HTT; assay type: protein assay
Monoamine transporters; serotonin & dopamine (Rattus norvegicus), sequence (P23977 whole entry, looked up): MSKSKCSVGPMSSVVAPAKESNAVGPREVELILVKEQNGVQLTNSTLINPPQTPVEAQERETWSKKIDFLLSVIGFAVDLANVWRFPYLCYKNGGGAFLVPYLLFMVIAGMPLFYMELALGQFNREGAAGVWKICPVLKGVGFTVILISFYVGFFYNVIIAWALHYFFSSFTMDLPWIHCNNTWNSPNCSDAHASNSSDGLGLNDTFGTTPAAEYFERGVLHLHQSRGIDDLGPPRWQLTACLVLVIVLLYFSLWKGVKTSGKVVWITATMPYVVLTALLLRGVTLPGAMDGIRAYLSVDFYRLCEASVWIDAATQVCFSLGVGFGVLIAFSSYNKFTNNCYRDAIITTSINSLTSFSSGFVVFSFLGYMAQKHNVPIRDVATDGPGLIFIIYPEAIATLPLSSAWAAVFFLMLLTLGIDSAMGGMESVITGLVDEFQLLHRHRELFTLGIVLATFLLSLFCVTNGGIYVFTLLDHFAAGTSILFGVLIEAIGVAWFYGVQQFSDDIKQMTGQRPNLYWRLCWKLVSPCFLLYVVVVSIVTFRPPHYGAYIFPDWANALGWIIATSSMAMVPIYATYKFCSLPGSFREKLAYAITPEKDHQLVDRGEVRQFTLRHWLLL
Monoamine transporters; serotonin & dopamine (Rattus norvegicus), sequence (P31652 whole entry, looked up): as the sequence (P31652 whole entry) above

[5] = target: Monoamine transporters; Norepininephrine & dopamine (Rattus norvegicus) (UniProt P23977+Q9WTR4); test: Selectivity for rat DAT over rat NET; assay type: protein assay
[6] = target: Monoamine transporters; Norepinephrine & serotonin (Rattus norvegicus) (UniProt P31652+Q9WTR4); test: Selectivity for rat NET over rat 5HTT; assay type: protein assay
[7] = target: Sodium-dependent serotonin transporter (Rattus norvegicus) (UniProt P31652); test: Displacement of [3H]citalopram from 5HTT in Sprague-Dawley rat cerebrum at 10 uM
Sodium-dependent serotonin transporter (Rattus norvegicus), sequence (P31652 whole entry): as above

[8] = target: T1, Sodium-dependent dopamine transporter; test: Inhibition of [3H]DA uptake at DAT in Sprague-Dawley rat striatum
Summary of the method: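 Uptake of [3H]dopamine into the S1 fraction of rat striatal homogenate; IC50 from curves fit by nonlinear regression.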

[9] = target: Norepinephrine transporter (Rattus norvegicus) (UniProt Q9WTR4); test: Displacement of [3H]nisoxetine from NET in Sprague-Dawley rat cortical tissue at 5 uM
Norepinephrine transporter (Rattus norvegicus), sequence (Q9WTR4 as listed by the source): as the sequence (Q9WTR4 whole entry) above

[10] = target: Norepinephrine transporter (Rattus norvegicus) (UniProt Q9WTR4); test: Displacement of [3H]nisoxetine from NET in Sprague-Dawley rat cortical tissue at 10 uM

T1 sequence (P23977 whole entry): as the sequence (P23977 whole entry, looked up) above

| SMILES | Ki [1] | Ki [2] | Ki [3] | Selectivity ratio [4] | Selectivity ratio [5] | Selectivity ratio [6] | inhibition [7] | IC50 [8] | inhibition [9] | inhibition [10] |
| --- | --- | --- | --- | --- | --- | --- | --- | --- | --- | --- |
| O[C@H]1CCN2CCCC[C@@H]2[C@H]1c1ccc(Cl)c(Cl)c1 | 2.46 nM | 27.9 nM | 168 nM | 68 | 11 | 6 |  |  |  |  |
| CC[C@@H]1CCN2CCCC[C@@H]2[C@H]1c1ccccc1 | 27.6 nM | 411 nM | 2390 nM | 87 | 15 | 5.8 | 80% |  |  |  |
| CC[C@@]1(O)CCN2CCCC[C@@H]2[C@H]1c1ccccc1 | 175 nM | 1520 nM |  | > 57 | 8.69 | > 6.6 | 19% |  |  |  |
| COC[C@H](c1ccccc1)[C@H]1CCCCN1 (relative stereo) | 89.9 nM |  |  | 110 |  |  | 47.8% | 281 nM |  |  |
| Clc1ccccc1[C@H]1CCCN2CCCC[C@H]12 (relative stereo) | 480 nM | 2750 nM | 1840 nM | 3.8 | 5.7 | 0.67 |  | 1260 nM | 58% |  |
| COC(=O)[C@H](c1ccccc1)[C@H]1CCCCN1 [DEXMETHYLPHENIDATE HYDROCHLORIDE] |  | 270 nM |  |  |  |  | 14% |  |  |  |
| O=C1CCN2CCCC[C@@H]2[C@H]1c1ccccc1 (relative stereo) | 908 nM | 4030 nM |  | > 11 | 4.4 | > 2.5 | 5% | 12400 nM | 52% |  |
| CC[C@@H]1CCN2CCCC[C@@H]2[C@H]1c1ccc(Cl)c(Cl)c1 | 3.44 nM | 102 nM | 286 nM | 83 | 30 | 2.8 |  |  |  |  |
| O=C1CCN2CCCC[C@@H]2[C@H]1c1ccc(Cl)c(Cl)c1 (relative stereo) | 14 nM | 280 nM |  | 710 | 20 | 36 | 54% |  |  |  |
| COC(=O)[C@H](c1ccccc1Cl)[C@H]1CCCCN1 | 1740 nM |  |  | > 5.7 |  |  | 22.2% | 2660 nM |  |  |
| Clc1ccc([C@H]2CCCN3CCCC[C@H]23)cc1Cl (relative stereo) | 3.39 nM | 28.4 nM | 121 nM | 36 | 8.4 | 4.3 |  | 11 nM |  |  |
| CC[C@H]1CCN2CCCC[C@@H]2[C@H]1c1ccccc1 | 5.51 nM | 60.8 nM | 3550 nM | 640 | 11 | 58 | 86% |  |  |  |
| OC[C@H](c1ccccc1)[C@H]1CCCCN1 (relative stereo) | 406 nM |  |  | > 25 |  |  | 31% | 1520 nM |  |  |
| O[C@H]1CCN2CCCC[C@@H]2[C@H]1c1ccccc1 | 108 nM | 351 nM |  | > 93 | 3.3 | > 28 | 12% | 680 nM |  |  |
| CO[C@@H]1CCN2CCCC[C@@H]2[C@H]1c1ccccc1 | 570 nM | 2040 nM |  | > 18 | 3.6 | > 4.9 | 14% | 1850 nM | 64% |  |
| c1ccc(CC2CCCCN2)cc1 (stereo not given) | 6360 nM |  |  | > 1.6 |  |  | 22% | 8800 nM |  | 36% |

| SMILES | Ki [1] | Ki [2] | Ki [3] | Selectivity ratio [4] | Selectivity ratio [5] | Selectivity ratio [6] | inhibition [7] | IC50 [8] | inhibition [9] | inhibition [10] |
| --- | --- | --- | --- | --- | --- | --- | --- | --- | --- | --- |
| O[C@@H]1CCN2CCCC[C@@H]2[C@H]1c1ccccc1 | 6250 nM |  |  | > 1.6 | > 0.8 |  | 1% | 10700 nM | 23.7% |  |
| OC[C@H](c1ccc(Cl)c(Cl)c1)[C@H]1CCCCN1 (relative stereo) | 3.91 nM |  | 276 nM | 71 |  |  | 94.6% | 22.5 nM |  |  |
| Clc1ccc([C@@H]2CCCN3CCCC[C@H]23)cc1Cl (relative stereo) | 34.6 nM | 160 nM | 102 nM | 3 | 4.6 | 0.64 |  | 87.6 nM |  |  |
| O[C@@H]1CCN2CCCC[C@@H]2[C@H]1c1ccc(Cl)c(Cl)c1 | 35.7 nM | 367 nM | 2050 nM | 57 | 10 | 5.6 |  |  |  |  |
| c1ccc([C@H]2CCCN3CCCC[C@H]23)cc1 (relative stereo) | 76.2 nM | 138 nM | 5140 nM | 67 | 1.8 | 37 |  | 244 nM |  |  |
| COC(=O)[C@H](c1ccc(Cl)c(Cl)c1)[C@H]1CCCCN1 | 4.76 nM |  | 667 nM | 140 |  |  |  | 7 nM |  |  |
| O=C1CC[C@H](c2ccccc2)[C@H]2CCCCN12 |  |  | 3550 nM | 0.54 | > 0.76 | < 0.7 |  | 8490 nM | 11% |  |
| CCN1CCCC[C@@H]1[C@H](CO)c1ccccc1 (relative stereo) | 2100 nM |  |  | > 4.8 |  |  | 16.2% | 10400 nM |  |  |
| COC(=O)[C@@H](c1ccc(Cl)c(Cl)c1)[C@H]1CCCCN1 (relative stereo) | 363 nM |  | 2570 nM | 7.1 |  |  |  | 317 nM |  |  |
| C[C@H]1C[C@H](c2ccccc2)[C@H]2CCCCN2C1 | 178 nM | 694 nM | 427 nM | 2.4 | 3.9 | 0.62 |  | 368 nM |  |  |
| c1ccc(C2CCCNC2)cc1 (stereo not given) | 4560 nM | 534 nM |  | 2.2 | 0.12 | 19 | 53% | 1060 nM |  |  |
| CCN1CCCC[C@@H]1[C@H](C)c1ccccc1 (relative stereo) | 7610 nM |  |  | > 1.3 | > 0.66 |  | 11% | 7960 nM | 8.3% |  |
| CO[C@H]1CCN2CCCC[C@@H]2[C@H]1c1ccccc1 | 10.8 nM | 63.7 nM | 2070 nM | 190 | 5.9 | 32 | 73% | 61 nM |  |  |
| CC[C@H]1CCN2CCCC[C@@H]2[C@H]1c1ccc(Cl)c(Cl)c1 | 4.12 nM | 98.8 nM | 199 nM | 48 | 24 | 2 |  |  |  |  |
| C[C@@H]1C[C@H](c2ccccc2)[C@H]2CCCCN2C1 | 119 nM | 76 nM | 243 nM | 2 | 0.64 | 3.2 |  | 248 nM |  |  |
